ChEMBL document CHEMBL3526140, “Prediction of human intestinal absorption of the prodrug temocapril by in situ single-pass perfusion using rat intestine with modified hydrolase activity” (Drug Metab Dispos, 2011)

How the values were obtained:
Jejunum [1] = assay: Drug uptake in Wistar rat jejunum blood vessel assessed as rate of drug appearance at 100 uM at pH 6.4 by in-situ single-pass perfusion method; type: ADME, tissue-based; conditions: in vivo, pH 6.4, 100 µM
How it was run: (§1)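 Rats fasted 18–24 h, anesthetized with intraperitoneal pentobarbital. Isolated cannulated jejunal segment kept at 37°C in Krebs–Henseleit buffer with 3% BSA and 10 mM glucose. Vascular perfusion with Krebs–Henseleit (pH 7.4) at 2.5 ml/min. Lumen perfused at 0.2 ml/min with phosphate buffer (pH 5.4, 6.4 or 7.4) containing 100 µM drug plus FD-4. Luminal and vascular samples assayed by HPLC (UV 258 nm). Parameters normalized to 10 cm intestine. Mean ± S.D., n = 3–6.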

Jejunum [2] = assay: Apparent absorption clearance in Wistar rat jejunum at 100 uM at pH 6.4 by in-situ single-pass perfusion method; type: ADME, tissue-based; conditions: in vivo; how it was run: as §1
Jejunum [3] = assay: Drug uptake in Wistar rat jejunum lumen assessed as rate of drug appearance at 100 uM by in-situ single-pass perfusion method; type: ADME, tissue-based; conditions: in vivo; how it was run: as §1
Jejunum [4] = assay: Intracellular drug level in Wistar rat jejunum at 100 uM at pH 6.4 by in-situ single-pass perfusion method; type: ADME, tissue-based; conditions: in vivo; how it was run: as §1
Jejunum [5] = assay: Drug uptake in Wistar rat jejunum blood vessel assessed as rate of drug appearance at 100 uM by in-situ single-pass perfusion method; type: ADME, tissue-based; conditions: in vivo; how it was run: as §1
[6] = Partition coefficient, log P between n-octanol and phosphate buffer at pH 7.4; type: physicochemical

Drug uptake (Jejunum [1]): 0.193 nmol/min | CL(app) (Jejunum [2]): 1.87 µL/min | Drug uptake (Jejunum [3]): 2.25 nmol/min | Drug uptake (Jejunum [4]): 2.99 nmol/g | Drug uptake (Jejunum [5]): 1.22 nmol/min | logD [6]: 2.5
Structure (SMILES): O=C(O)CN1C[C@@H](c2cccs2)SC[C@H](N[C@@H](CCc2ccccc2)C(=O)O)C1=O [TEMOCAPRILAT]
